# From ChEMBL document CHEMBL1153864, “Phase transfer catalyzed synthesis of bis-quinolines: antileishmanial activity in experimental visceral leishmaniasis and in vitro antibacterial evaluation” (Eur J Med Chem, 2009)
# Activity calls are given as the source filed them. No cut-off for these calls is given here.
# Tests used:
# Leishmania donovani [1] = experiment: Antileishmanial activity against Leishmania donovani MHOM/IN/1983/AG83 promastigotes infected BALB/c mouse assessed as reduction in liver parasite burden at 5.5 mg/kg, ip administered two times per week for 4 weeks relative to control; type: functional; design: scale not given: the % may be the effect or the level left; settings: route intraperitoneal
# Summary of the method: (§1)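 BALB/c mice (4-6 weeks) were infected iv with 2 × 10^7 freshly transformed promastigotes. One month later, groups were dosed ip in 0.2% Tween 80 in PBS (0.02 M), twice weekly for one month (8 doses); controls got vehicle only. Mice were killed one month post-treatment and spleen and liver were weighed. Parasite load came from Giemsa impression smears as organ weight (mg) × amastigotes per cell nucleus × 2 × 10^5. Values are mean ± S.E. of 5 mice; unpaired t-test.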
# Mus musculus [2] = experiment: Toxicity in BALB/c mouse assessed as effect on serum glutamate oxaloacetate transaminase levels at 5.5 mg/kg, ip administered two times per week for 4 weeks; type: organism-based; design: dose 5.5 mg/kg, route intraperitoneal; settings: in vivo, 672 h
# Summary of the method: (§2)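 Normal BALB/c mice were dosed ip twice per week for 4 weeks. Blood was collected one month after treatment, and serum SGPT and SGOT (IU/l) and blood urea (mg/dl) were measured with commercial kits and compared with untreated normal mice.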
# Mus musculus [3] = experiment: Toxicity in BALB/c mouse assessed as effect on serum glutamate oxaloacetate transaminase levels at 12.5 mg/kg, ip administered two times per week for 4 weeks; type: organism-based; design: dose 12.5 mg/kg, route intraperitoneal; settings: in vivo, 672 h; summary of the method: as §2
# Staphylococcus aureus = experiment: Antibacterial activity against Staphylococcus aureus ML6 ug/ml after 24 hrs by agar dilution method; type: functional; settings: ML6, 24 h
# Summary of the method: (§3)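 Agar dilution MIC. Compound dissolved in sterile 0.2% DMSO, diluted in distilled water and mixed into molten nutrient agar (pH 7.2–7.4) at 5, 10, 25, 50; plate with 0.2% DMSO as control. Gram-positives grown 18 h in nutrient broth, Gram-negatives in peptone water. Stationary-phase suspension set to 0.5 McFarland, diluted 1:100, spot-inoculated at about 10^5 CFU per loopful. Plates held 24 h at 37 °C (up to 72 h if needed). MIC is the lowest level with no growth.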
# Bacillus licheniformis = experiment: Antibacterial activity against […] Bacillus licheniformis NCTC 10341 after 24 hrs by agar dilution method; type: functional; settings: NCTC 10341, 24 h; summary of the method: as §3
# Salmonella typhimurium [4] = experiment: Antibacterial activity against Salmonella Typhimurium NCTC 74 at 25 ug/ml after 24 hrs by agar dilution method; type: functional, organism-based; settings: Salmonella enterica subsp. enterica serovar Typhimurium; summary of the method: as §3
# Salmonella typhimurium [5] = experiment: Antibacterial activity against Salmonella Typhimurium NCTC 74 at 50 ug/ml after 24 hrs by agar dilution method; type: functional, Salmonella enterica subsp. enterica serovar Typhimurium; settings: Salmonella enterica, NCTC 74, 24 h; summary of the method: as §3
# Shigella dysenteriae [6] = experiment: Antibacterial activity against Shigella dysenteriae 6 NCTC 100/54 at 10 ug/ml after 24 hrs by agar dilution method; type: functional, organism-based
# Shigella dysenteriae [7] = experiment: Antibacterial activity against Shigella dysenteriae 6 NCTC 100/54 at 25 ug/ml after 24 hrs by agar dilution method; type: functional, organism-based
# Shigella dysenteriae [8] = experiment: Antibacterial activity against Shigella dysenteriae 6 NCTC 100/54 at 50 ug/ml after 24 hrs by agar dilution method; type: functional; settings: 6 NCTC 100/54, 24 h
# Shigella dysenteriae [9] = experiment: Antibacterial activity against Shigella dysenteriae 6 NCTC 100/54 after 24 hrs by agar dilution method; type: functional; settings: 6 NCTC 100/54, 24 h
# Escherichia coli [10] = experiment: Antibacterial activity against Escherichia coli K-12 Row at 25 ug/ml after 24 hrs by agar dilution method; type: functional, organism-based; summary of the method: as §3
# Escherichia coli [11] = experiment: Antibacterial activity against Escherichia coli ATCC 25938 at 5 ug/ml after 24 hrs by agar dilution method; type: functional, organism-based; summary of the method: as §3
# Escherichia coli [12] = experiment: Antibacterial activity against Escherichia coli ATCC 25938 at 10 ug/ml after 24 hrs by agar dilution method; type: functional, organism-based; summary of the method: as §3
# Escherichia coli [13] = experiment: Antibacterial activity against Escherichia coli ATCC 25938 at 50 ug/ml after 24 hrs by agar dilution method; type: functional; settings: ATCC 25938, 24 h; summary of the method: as §3
# Vibrio cholerae [14] = experiment: Antibacterial activity against Vibrio cholerae 569B at 5 ug/ml after 24 hrs by agar dilution method; type: functional, organism-based
# Vibrio cholerae [15] = experiment: Antibacterial activity against Vibrio cholerae 569B at 25 ug/ml after 24 hrs by agar dilution method; type: functional
# Vibrio cholerae [16] = experiment: Antibacterial activity against Vibrio cholerae 569B at 50 ug/ml after 24 hrs by agar dilution method; type: functional
# Vibrio cholerae [17] = experiment: Antibacterial activity against Vibrio cholerae 582 at 5 ug/ml after 24 hrs by agar dilution method; type: functional; settings: Vibrio cholerae, 582, 24 h
# Proteus mirabilis [18] = experiment: Antibacterial activity against Proteus mirabilis 7 at 10 ug/ml after 24 hrs by agar dilution method; type: functional, organism-based; summary of the method: as §3
# Proteus mirabilis [19] = experiment: Antibacterial activity against Proteus mirabilis 7 at 25 ug/ml after 24 hrs by agar dilution method; type: functional, organism-based; summary of the method: as §3
# Proteus mirabilis [20] = experiment: Antibacterial activity against Proteus mirabilis 7 after 24 hrs by agar dilution method; type: functional; settings: Proteus mirabilis, 7, 24 h; summary of the method: as §3
# Proteus mirabilis [21] = experiment: Antibacterial activity against Proteus mirabilis 175 at 10 ug/ml after 24 hrs by agar dilution method; type: functional, organism-based; summary of the method: as §3
# Proteus mirabilis [22] = experiment: Antibacterial activity against Proteus mirabilis 175 at 25 ug/ml after 24 hrs by agar dilution method; type: functional, organism-based; summary of the method: as §3
# Proteus mirabilis [23] = experiment: Antibacterial activity against Proteus mirabilis 175 after 24 hrs by agar dilution method; type: functional; settings: Proteus mirabilis, 175, 24 h; summary of the method: as §3
# Pseudomonas aeruginosa = experiment: Antibacterial activity against Pseudomonas aeruginosa ATCC 27853 at 10 ug/ml after 24 hrs by agar dilution method; type: functional, organism-based; summary of the method: as §3
# Shigella dysenteriae [24] = experiment: Antibacterial activity against Shigella dysenteriae 7 NCTC 519/66 after 24 hrs by agar dilution method; type: functional; settings: 7 NCTC 519/66, 24 h
# Leishmania donovani [25] = experiment: Antileishmanial activity against Leishmania donovani MHOM/IN/1983/AG83 promastigotes assessed as induction of vacuolization at 2 ug/ml after 2 hrs by transmission electron microscopy; type: functional, organism-based
# Summary of the method: (§4)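 Log-phase promastigotes, grown at 22 °C in M199 with 10% FBS, were exposed for 2 h to the compound; controls received 0.1% DMSO alone. Cells were then sectioned, stained on copper grids with uranyl acetate and lead acetate for 10-15 min each, and examined by TEM for ultrastructural changes.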
# Leishmania donovani [26] = experiment: Antileishmanial activity against Leishmania donovani MHOM/IN/1983/AG83 promastigotes assessed as induction of membrane blebbing at 2 ug/ml after 2 hrs by transmission electron microscopy; type: functional, organism-based; summary of the method: as §4
# Leishmania donovani [27] = experiment: Antileishmanial activity against Leishmania donovani MHOM/IN/1983/AG83 promastigotes assessed as induction of membrane blebbing at 11.5 ug/ml after 2 hrs by transmission electron microscopy; type: functional, organism-based; summary of the method: as §4
# Leishmania donovani [28] = experiment: Antileishmanial activity against Leishmania donovani MHOM/IN/1983/AG83 promastigotes assessed as induction of chromatin condensation at 11.5 ug/ml after 2 hrs by transmission electron microscopy; type: functional, organism-based
# [29] = Down regulation of TNFalpha release Leishmania donovani MHOM/IN/1983/AG83 infected bacterial liposaccharide-stimulated golden Syrian hamster peritoneal macrophages; type: functional, cell-based; settings: Mesocricetus auratus; Macrophage
# Leishmania donovani [30] = experiment: Antileishmanial activity against Leishmania donovani MHOM/IN/1983/AG83 promastigotes infected BALB/c mouse assessed as spleen weight at 12.5 mg/kg, ip administered two times per week for 4 weeks; type: functional; settings: route intraperitoneal; summary of the method: as §1
# [31] = Toxicity against golden Syrian hamster peritoneal macrophages; type: cell-based, Mesocricetus auratus; settings: macrophage
smiles,measurement,setting,value
Clc1ccc(OCOc2ccc(Cl)c3cccnc23)c2ncccc12,Activity,Leishmania donovani [1],78%
same,Activity,Mus musculus [2],Non-toxic
same,Activity,Mus musculus [3],Non-toxic
same,MIC,Staphylococcus aureus,10 µg/mL
same,MIC,Bacillus licheniformis,50 µg/mL
same,Activity,Salmonella typhimurium [4],inactive
same,inhibition at 50 µg/mL,Salmonella typhimurium [5],100%
same,Activity,Shigella dysenteriae [6],inactive
same,Activity,Shigella dysenteriae [7],inactive
same,inhibition at 50 µg/mL,Shigella dysenteriae [8],100%
same,MIC,Shigella dysenteriae [9],50 µg/mL
same,Activity,Escherichia coli [10],inactive
same,Activity,Escherichia coli [11],inactive
same,Activity,Escherichia coli [12],inactive
same,inhibition at 50 µg/mL,Escherichia coli [13],100%
same,Activity,Vibrio cholerae [14],inactive
same,inhibition at 25 µg/mL,Vibrio cholerae [15],100%
same,inhibition at 50 µg/mL,Vibrio cholerae [16],100%
same,inhibition at 5 µg/mL,Vibrio cholerae [17],100%
same,Activity,Proteus mirabilis [18],inactive
same,Activity,Proteus mirabilis [19],inactive
same,MIC,Proteus mirabilis [20],50 µg/mL
same,Activity,Proteus mirabilis [21],inactive
same,Activity,Proteus mirabilis [22],inactive
same,MIC,Proteus mirabilis [23],50 µg/mL
same,Activity,Pseudomonas aeruginosa,inactive
same,MIC,Shigella dysenteriae [24],10 µg/mL
same,Activity,Leishmania donovani [25],Active
same,Activity,Leishmania donovani [26],Active
same,Activity,Leishmania donovani [27],Active
same,Activity,Leishmania donovani [28],Active
same,Activity,[29],Active
same,Activity,Leishmania donovani [30],90 mg
same,Activity,[31],> 80 µg/mL
